According to ChEMBL document CHEMBL1132448, “Enantiospecific synthesis of 3-fluoromethyl-, 3-hydroxymethyl-, and 3-chloromethyl-1,2,3,4-tetrahydroisoquinolines as selective inhibitors of phenylethanolamine N-methyltransferase versus the alpha(2)-adrenoceptor” (J Med Chem, 1999):

Tests used:
[1] = Ratio of binding affinity of PNMT to alpha-2 receptors.
[2] = molecular target: T1, Phenylethanolamine N-methyltransferase (Bos taurus, UniProt P10938); assay: In vitro inhibition of PNMT (Phenylethanolamine N-Methyltransferase).
T1 sequence (P10938 whole entry): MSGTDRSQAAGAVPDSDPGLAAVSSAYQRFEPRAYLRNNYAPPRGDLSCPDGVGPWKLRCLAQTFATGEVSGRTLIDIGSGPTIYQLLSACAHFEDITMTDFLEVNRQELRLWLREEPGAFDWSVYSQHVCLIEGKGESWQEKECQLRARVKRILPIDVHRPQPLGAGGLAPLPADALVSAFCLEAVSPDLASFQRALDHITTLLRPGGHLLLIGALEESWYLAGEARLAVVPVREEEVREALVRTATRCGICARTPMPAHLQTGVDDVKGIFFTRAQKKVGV

[3] = molecular target: T2, Adrenergic receptor alpha-2 (Rattus norvegicus, UniProt P22086+P19328+P22909); assay: In vitro inhibition of [3H]clonidine binding at the alpha-2 adrenergic receptor.; format: protein assay
T2 sequence (P22086 whole entry): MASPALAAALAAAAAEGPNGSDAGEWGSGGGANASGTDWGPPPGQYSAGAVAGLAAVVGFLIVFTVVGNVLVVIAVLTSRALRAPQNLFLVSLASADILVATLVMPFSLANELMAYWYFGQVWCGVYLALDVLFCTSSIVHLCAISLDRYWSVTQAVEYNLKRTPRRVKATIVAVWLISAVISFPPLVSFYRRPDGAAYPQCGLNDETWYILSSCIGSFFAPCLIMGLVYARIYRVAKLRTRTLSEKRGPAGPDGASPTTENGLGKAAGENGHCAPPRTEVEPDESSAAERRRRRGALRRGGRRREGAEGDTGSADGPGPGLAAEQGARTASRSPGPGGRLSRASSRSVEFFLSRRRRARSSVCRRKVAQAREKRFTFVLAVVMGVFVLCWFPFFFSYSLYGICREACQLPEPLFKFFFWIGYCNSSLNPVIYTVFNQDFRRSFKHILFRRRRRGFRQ
T2 sequence (P19328 whole entry): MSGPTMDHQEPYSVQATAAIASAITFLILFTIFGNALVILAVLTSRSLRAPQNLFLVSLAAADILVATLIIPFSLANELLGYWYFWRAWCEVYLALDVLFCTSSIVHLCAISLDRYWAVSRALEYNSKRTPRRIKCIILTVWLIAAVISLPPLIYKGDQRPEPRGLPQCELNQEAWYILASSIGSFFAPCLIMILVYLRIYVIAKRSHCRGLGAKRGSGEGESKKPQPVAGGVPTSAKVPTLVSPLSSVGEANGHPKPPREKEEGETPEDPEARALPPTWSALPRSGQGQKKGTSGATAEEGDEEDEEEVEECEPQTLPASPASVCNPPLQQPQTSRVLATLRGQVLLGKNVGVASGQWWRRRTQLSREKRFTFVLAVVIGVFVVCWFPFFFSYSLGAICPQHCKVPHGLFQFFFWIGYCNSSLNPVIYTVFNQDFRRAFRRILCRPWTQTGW
T2 sequence (P22909 whole entry): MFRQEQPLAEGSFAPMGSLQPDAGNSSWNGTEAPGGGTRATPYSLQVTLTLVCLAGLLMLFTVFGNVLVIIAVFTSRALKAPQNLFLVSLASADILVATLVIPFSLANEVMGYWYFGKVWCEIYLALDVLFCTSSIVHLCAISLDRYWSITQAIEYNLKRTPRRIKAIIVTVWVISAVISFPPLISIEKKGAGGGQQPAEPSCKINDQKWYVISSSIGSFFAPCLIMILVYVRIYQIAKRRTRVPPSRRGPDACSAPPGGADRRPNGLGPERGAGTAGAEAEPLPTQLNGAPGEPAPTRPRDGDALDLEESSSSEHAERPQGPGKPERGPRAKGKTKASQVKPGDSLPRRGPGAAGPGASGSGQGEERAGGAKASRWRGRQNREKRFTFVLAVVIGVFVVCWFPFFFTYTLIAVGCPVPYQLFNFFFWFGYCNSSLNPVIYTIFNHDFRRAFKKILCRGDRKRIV
In short: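 Membranes from male Sprague-Dawley rat cortex, homogenized and washed in 50 mM Tris/HCl pH 7.7. Incubated with [3H]clonidine (final 2.0 nM) and various inhibitor concentrations, 1 mL final volume, 25 °C for 30 min. Terminated by vacuum filtration on GF/B filters and counted. Nonspecific binding defined with 2 µM phentolamine. IC50 by log-probit analysis; Ki = IC50/(1 + [clonidine]/KD).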

ClC[C@@H]1Cc2ccccc2CN1
Selectivity [1]: 0.55 | Ki [2]: 12 µM | Ki [3]: 6.6 µM

N#Cc1ccc2c(c1)CN[C@H](CF)C2
Selectivity [1]: 170 | Ki [2]: 3.5 µM | Ki [3]: 580 µM

O=[N+]([O-])c1ccc2c(c1)CN[C@@H](CF)C2
Selectivity [1]: 90 | Ki [2]: 0.52 µM | Ki [3]: 47 µM

C[C@@H]1Cc2ccc([N+](=O)[O-])cc2CN1
Selectivity [1]: 76 | Ki [2]: 0.25 µM | Ki [3]: 19 µM

O=S(=O)(Nc1ccc(Cl)cc1)c1ccc2c(c1)CN[C@@H](CF)C2
Selectivity [1]: 350 | Ki [2]: 0.28 µM | Ki [3]: 97 µM

FC[C@H]1Cc2ccc(Br)cc2CN1
Selectivity [1]: 6.1 | Ki [2]: 0.51 µM | Ki [3]: 3.1 µM

O=[N+]([O-])c1ccc2c(c1)CN[C@H](CF)C2
Selectivity [1]: 160 | Ki [2]: 0.88 µM | Ki [3]: 140 µM

NS(=O)(=O)c1ccc2c(c1)CNC(CF)C2 (centres undefined)
Selectivity [1]: 1000

OC[C@@H]1Cc2ccccc2CN1
Selectivity [1]: 1.1

ClC[C@H]1Cc2ccccc2CN1
Selectivity [1]: 0.66 | Ki [2]: 3.5 µM | Ki [3]: 2.3 µM

O=S(=O)(Nc1ccc(Cl)cc1)c1ccc2c(c1)CNC(CF)C2 (centres undefined)
Selectivity [1]: 220

O=[N+]([O-])c1ccc2c(c1)CNC(CF)C2 (centres undefined)
Selectivity [1]: 140

FCC1Cc2ccccc2CN1 (centres undefined)
Selectivity [1]: 2.5

CCC1Cc2ccccc2CN1 (centres undefined)
Selectivity [1]: 0.028

FC[C@H]1Cc2ccccc2CN1
Selectivity [1]: 4.2 | Ki [2]: 0.69 µM | Ki [3]: 2.9 µM

C[C@@H]1Cc2ccccc2CN1
Selectivity [1]: 0.49 | Ki [2]: 1 µM | Ki [3]: 0.49 µM

N#Cc1ccc2c(c1)CN[C@@H](CF)C2
Selectivity [1]: 370 | Ki [2]: 0.97 µM | Ki [3]: 360 µM

CC1Cc2ccccc2CN1 (centres undefined)
Selectivity [1]: 0.36

c1ccc2c(c1)CCNC2
Selectivity [1]: 0.35

OC[C@H]1Cc2ccc(Br)cc2CN1
Selectivity [1]: 3.2 | Ki [2]: 0.38 µM | Ki [3]: 1.2 µM

FCC1Cc2ccc(Br)cc2CN1 (centres undefined)
Selectivity [1]: 10

O=[N+]([O-])c1ccc2c(c1)CN[C@@H](CCl)C2
Selectivity [1]: 210 | Ki [2]: 0.47 µM | Ki [3]: 100 µM

OC[C@@H]1Cc2ccc(Br)cc2CN1
Selectivity [1]: 2 | Ki [2]: 0.48 µM | Ki [3]: 0.97 µM

FC[C@@H]1Cc2ccccc2CN1
Selectivity [1]: 3.7 | Ki [2]: 9.9 µM | Ki [3]: 37 µM

Clc1ccc2c(c1Cl)CNCC2
Selectivity [1]: 0.095

O=[N+]([O-])c1ccc2c(c1)CN[C@H](CCl)C2
Selectivity [1]: 410 | Ki [2]: 0.66 µM | Ki [3]: 270 µM

NS(=O)(=O)c1ccc2c(c1)CNC(CO)C2 (centres undefined)
Selectivity [1]: 4100

O=S(=O)(Nc1ccc(Cl)cc1)c1ccc2c(c1)CN[C@H](CF)C2
Selectivity [1]: 53 | Ki [2]: 1.9 µM | Ki [3]: 101 µM

N#Cc1ccc2c(c1)CNC(CF)C2 (centres undefined)
Selectivity [1]: 420

OC[C@H]1Cc2ccccc2CN1
Selectivity [1]: 7.9

C[C@H]1Cc2ccccc2CN1
Selectivity [1]: 0.15 | Ki [2]: 38 µM | Ki [3]: 5.7 µM

OCC1Cc2ccccc2CN1 (centres undefined)
Selectivity [1]: 6

FC[C@@H]1Cc2ccc(Br)cc2CN1
Selectivity [1]: 36 | Ki [2]: 0.47 µM | Ki [3]: 17 µM

C[C@H]1Cc2ccc([N+](=O)[O-])cc2CN1
Selectivity [1]: 41 | Ki [2]: 1.3 µM | Ki [3]: 53 µM
